FAS TE block: FAS thioesterase domain inhibitors, primary screen, biochemical, fluorescence intensity, uHTS | recombinant FAS-TE, OMFH fluorogenic substrate, fluorescence endpoint | inhibition, % at 15 µM | 360,000 compounds, 0.67% hits | Fatty acid synthase (Homo sapiens), P49327 | AID 602261, 2012;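 active = compounds whose normalised, plate-corrected inhibition of enzyme fluorescence in the single-dose primary screen is 50% or more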;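 also: 0% = DMSO with enzyme and 100% = substrate without enzyme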
ADAM17 inh: ADAM17 inhibitors, primary screen, biochemical, QFRET | AID 720648, 2013 | 370,000 compounds, 0.83% hits | Disintegrin and metalloproteinase domain-containing protein 17 (Homo sapiens), P78536 | inhibition, % at 6.95 µM | recombinant ADAM17, EDANS/DABCYL FRET peptide cleavage;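 active = inhibition above the mean of compounds lying between control limits plus 3 SD, set per campaign, cut at about 8.5% in these data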;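 also: 0% = DMSO-only wells as the low control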
ADAM10 inh: human ADAM10 inhibitors, primary screen, biochemical, QFRET, HTS | Disintegrin and metalloproteinase domain-containing protein 10 (Homo sapiens), O14672 | recombinant ADAM10, EDANS/DABCYL FRET peptide cleavage, 3 h | inhibition, % at 7 µM | 370,000 compounds, 0.62% hits;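 active = inhibition above a per-campaign cutoff equal to the mean of compounds falling between control-based bounds plus 3 SD, cut at about 20% in these data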;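 also: 0% = DMSO wells while the 100% control is not disclosed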
SENP1 inh: human SENP1 catalytic domain inhibitors, primary screen, biochemical, FRET, uHTS | Sentrin-specific protease 1 (Homo sapiens), Q9P0U3 | recombinant SENP1 catalytic domain, CyPet-SUMO1-YPet FRET cleavage | inhibition, % at 10 µM | 360,000 compounds, 0.21% hits | AID 624204, 2012;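 active = inhibition at least 30% at 10 µM, raw YFP signal under a set limit, fluorescence ratio 0.5 to 1.5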;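 also: 0% = enzyme with DMSO and 100% = no enzyme wells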
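Test system: hSENP1 catalytic domain, recombinant; Amount: 20 pM final SENP1 enzyme; Medium: Tris pH 8 buffer plus EDTA, NaCl, BME, BSA, NP40, catalase; Schedule: 50 min enzyme reaction, room temperature, light-protected; Technique: FRET fluorescence in CFP and YFP emission channels; Controls: no-enzyme wells low, DMSO-plus-enzyme wells high control.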
* hit, by the source's call; i = inactive; x = no result shown. Hits are enriched below; roughly 1.9% of the tested compounds scored in any of these assays.

SMILES | FAS TE block | ADAM17 inh | ADAM10 inh | SENP1 inh
CNc1nc(-c2ccccc2)nc(-c2ccccc2)c1C#N | -4 | 3 | -20 | 1
O=C(NCCc1ccccc1)c1ccc2c(=O)[nH]c3c(C(=O)NCC4CCCO4)sc(=S)n3c2c1 (configuration not stated) | 26 | -1 | -6 | 54*
O=c1[nH]c(C2CCN(S(=O)(=O)c3ccccc3F)CC2)nc2c1nnn2Cc1ccc2c(c1)OCCO2 | 18 | 0 | 4 | 0
CCCCCCCC/C=C\CCCCCCCC(=O)O | 62* | -1 | 3 | 3
NC(=S)c1cc2ccc(O)cc2oc1=O | -9 | i | i | 10
CN(Cc1ccccc1)C(=O)c1cccc(NC(=O)Cc2ccc(NC(=O)C3CCCN(S(=O)(=O)c4cccc([N+](=O)[O-])c4)C3)cc2)c1 (configuration not stated) | x | 1 | -2 | x
CCCC(=O)NC(c1cccc([N+](=O)[O-])c1)c1ccc2cccnc2c1O (configuration not stated) | -1 | 7 | 26* | 1
C=CC[C@@H](Cc1ccc(F)cc1)C(=O)OC[C@@H]1CCCN1C(=O)[C@H](CC=C)CC(=O)N[C@H](CO)Cc1ccccc1 | 23 | 15* | 16 | 0
COc1cc(OC)cc(N(C(=O)c2ccco2)C(C(=O)NC2CCCC2)c2ccc(N3CCOCC3)cc2)c1 (configuration not stated) | 10 | -1 | -6 | 2
CCN(C[C@H]1N[C@@](C)(C(=O)OC)[C@H]2C(=O)N(Cc3ccccc3)C(=O)[C@@H]12)S(=O)(=O)c1ccc(F)cc1 | -5 | 4 | -5 | 0
CC(=O)Nc1ccc(C(/C=C/c2ccccc2)Cc2ccccc2)cc1 (configuration not stated) | x | 6 | 16 | x
Cc1cccc(-c2cc3nc4c(c(N5CCC6(CC5)OCCO6)n3n2)CCCC4)c1 | 30 | -1 | -3 | 3
CCCCNC[C@@]12CO[C@H](c3ccc(Cl)cc3)N1[C@@H](c1ccc(Cl)cc1)SC2 | x | 0 | 0 | x
Cc1ccc(NCc2nnc(SCC(=O)c3ccccc3)n2Cc2ccco2)c(C)c1 | 5 | 0 | 29* | -9
CCCCC(=Nc1ccc(N)cc1)C1=C(O)C(C(=O)OC)C(C)(C)CC1=O (configuration not stated) | 2 | -1 | -5 | 48*
O=C(c1ccc2c(c1)OCO2)N1CCC(Oc2cccnc2)CC1 | x | -6 | -4 | x
Cc1cccc(Nc2nc(N)c([N+](=O)[O-])c(N3CCCC(C)C3)n2)c1 (configuration not stated) | 28 | 9.0* | 17 | 4
O=C(CSc1ccc(Cl)cc1)N1CCN(c2c(Cl)cccc2[N+](=O)[O-])CC1 | 22 | 3 | 6 | 0
CC1Oc2cc3oc4c(O)c(O)ccc4c(=O)c3c(O)c2C1(C)C (configuration not stated) | 52* | x | x | -4
COc1cc(/C=C2\SC(=S)N(NS(=O)(=O)c3ccccc3)C2=O)ccc1O | -9 | -2 | -4 | 75*
C/C(=N/Nc1nc(-c2ccccc2F)nc2ccccc12)c1ccccc1O | 25 | -7 | -2 | 74*
COC(=O)N1C(=O)[C@@](Cc2ccccc2)(c2ccccc2)N1C(=O)OC | 11 | -4 | -7 | 0
CC1=C/C(=C\C=C(C#N)C#N)N(C)c2ccccc21 | 4 | 0 | 7 | 72*
CCCCN(C)C(=O)CSc1nnc(-c2cccnc2)n1C1CCCCC1 | x | 0 | -1 | x
COCCNC(=O)c1onc(CSc2ccccn2)c1C(=O)NCCOC | -9 | 1 | 0 | 3
SMILES | FAS TE block | ADAM17 inh | ADAM10 inh | SENP1 inh
Cc1ccc(NC(=O)CN(C)Cc2ccc(Cl)cc2)cc1 | 9 | 8.8* | 7 | 0
O=C(NCc1ccc(F)c(F)c1)C1CCCN(c2nc3ccccc3o2)C1 (configuration not stated) | x | -1 | -5 | x
CC[C@@]12C(=O)N(c3cccc(Br)c3)C(=O)N1[C@H](c1ccc(OC)cc1)[C@@H]1C(=O)N(C(C)(C)C)C(=O)[C@@H]12 | 14 | 0 | 0 | 1
CCOc1cccc(/C=N\NC(=O)c2cnccn2)c1O | x | 4 | 5 | x
COC(=O)C1=C(C(=O)OC)[C@@H]2N(Cc3ccccc3)c3ccccc3[C@@]23C[C@@H](C(=O)OC)N(C(=O)c2ccc(Br)cc2)C3=N1 | 84* | x | x | 5
C[C@@]12C(=O)Nc3ccc(F)cc3C(=O)N1[C@H]1c3cc(Br)ccc3OC[C@@H]1[C@@H]2c1ccccc1 | 89* | 7 | 17 | -1
COc1ccc(S(=O)(=O)N(C)C[C@H]2OCCCC[C@@H](C)Oc3ccc(NC(=O)CCC(F)(F)F)cc3C(=O)N([C@H](C)CO)C[C@@H]2C)cc1 | 20 | -1 | -1 | -1
COc1ccc(-n2c(SCC(=O)Nc3ccc(Oc4ccccc4)cc3)nnc2-c2ccc(C)cc2)cc1 | x | -4 | -2 | x
CCOc1cc(/C=C2\SC(=S)N(NC(=O)c3cccnc3)C2=O)ccc1O | -4 | 0 | -2 | 50*
COc1ccc(OC)c(CN2C(=O)CSCCC2(C)c2nnnn2C2CCCC2)c1 (configuration not stated) | x | -5 | -4 | x
Cc1ccc(O)c(N=CC2=C(O)c3ccccc3C2=O)c1 | 18 | 1 | 5 | 42*
CC1=CC(=C2C(=O)c3ccccc3C2=O)C=C(C)N1Cc1ccco1 | 1 | 5 | -1 | 37*
O=C(Nc1c(-c2ccccc2)nc2ncccn12)c1ccccc1 | x | -68 | -238 | x
COc1ccc(N=NC2=C(O)CC(C)(C)CC2=O)c(OC)c1 | -2 | 4 | 1 | 69*
CN(C)C=Nc1ccc(Cn2cnc3nc4ccc(Cl)cc4cc3c2=O)cc1 | x | -26 | -103 | x
C=CCn1c(COc2ccc3c(c2)CCCC3)nnc1SCC(=O)Nc1cccc(SC)c1 | 29 | 16* | 31* | 3
CC1(C)C(C=C(Cl)Cl)C1C(=O)Nc1ccc([N+](=O)[O-])cc1 (configuration not stated) | x | 11* | 25* | x
CC(C)C[C@H](NC1(C(=O)NC2CCCCC2)CCN(C)CC1)C(=O)NCC(c1ccccc1)c1ccccc1 | x | -5 | -3 | x
O=C(N/N=C/c1ccc(O)c([N+](=O)[O-])c1)C(O)(c1ccccc1)c1ccccc1 | -5 | 5 | 17 | 0
Cc1ccc(NC(=O)N(CCCN2CCOCC2)Cc2cc3cc4c(cc3[nH]c2=O)OCO4)cc1 | -5 | -61 | -183 | 2
COc1ccc(N2C(=O)C(Cl)=C(Oc3cccc(OC)c3)C2=O)cc1 | 52* | x | x | 1

Compound activity as filed in PubChem.
